# UCH37 DUB inh: blocks the human deubiquitinase UCH37 | Q9Y5K5 | purified proteasome/UCH37, Ub-AMC cleavage fluorescence | inhibition, % (no concentration beside the values) | 0.33% of 330,000 active | AID 588478;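 active = mean inhibition over replicate wells above about 20%, limit read from the data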;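 note: 0% = compound-free wells with enzyme and 100% = wells lacking proteasome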
# Target sequence (Q9Y5K5 whole entry, looked up): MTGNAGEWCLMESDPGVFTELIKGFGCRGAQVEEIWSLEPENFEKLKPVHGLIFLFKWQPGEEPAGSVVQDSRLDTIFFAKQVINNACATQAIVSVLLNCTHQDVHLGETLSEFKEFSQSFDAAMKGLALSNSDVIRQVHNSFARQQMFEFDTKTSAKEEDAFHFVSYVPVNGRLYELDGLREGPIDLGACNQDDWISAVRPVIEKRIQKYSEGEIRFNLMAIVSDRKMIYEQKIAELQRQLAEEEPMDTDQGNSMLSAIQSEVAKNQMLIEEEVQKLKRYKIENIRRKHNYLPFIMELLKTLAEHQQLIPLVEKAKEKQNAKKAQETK
#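 Material: human UCH37 enzyme supplied as purified proteasome complex. Measure: % inhibition of Ub-AMC cleavage fluorescence. Medium: pH 7.4 Tris-HCl (50 mM) with ovalbumin, ATP-MgCl2, DTT. Times: 30 min preincubation with enzyme, 25 min cleavage at room temperature. Detection: AMC fluorescence intensity at 355/460 nm.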
# UPR CHOP act: apoptotic UPR (CHOP) activation. activation, % at 10 µM. CHO-CHOP luciferase reporter, luminescence; percent of tunicamycin response over DMSO baseline. 0.34% of 330,000 active;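 active = at 10 µM dose, activation of 40% or more, normalized to positive control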;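 note: 100% = tunicamycin at 10 µg/mL and 0% = DMSO alone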
#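 measured by = luciferase luminescence | assay system = CHO-CHOP cells, stable luciferase reporter of PERK-eIF2a-CHOP signalling | amount = 500 reporter cells seeded per well | timing = 6 h compound exposure at 37 °C after overnight seeding | controls = positive tunicamycin 10 µg/mL, negative DMSO alone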
# UPR XBP1 act: activators of adaptive arm of unfolded protein response (XBP1); CHO-XBP1 luciferase reporter, IRE1-XBP1 UPR activation, luminescence; percent of tunicamycin response, DMSO as zero; activation, % at 20 µM; 0.33% of 330,000 active; AID 463104;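 active = versus positive control, 20 µM dose yields 30% or more activation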;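 note: 100% = tunicamycin at 10 µg/mL and 0% = DMSO only wells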
#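 Assay system: IRE1-XBP1 luciferase reporter CHO line. Input: 1000 cells/well. Buffer or medium: F12 with 10% serum. Doses: 20 µM, 1% DMSO. Times: overnight seeding at 37 °C, 6 h compound treatment at 37 °C. Technique: Steady-Glo luciferase glow luminescence, 10 min after reagent addition.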
# CHOP inhibitor: blocks CHOP induction under ER stress | CHO-K1 CHOP-promoter luciferase, tunicamycin-induced, 15-18 h | inhibition, % at 10 µM | 3.8% of 220,000 active;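 active = compounds that reduced the stress-induced luciferase reporter signal by more than about 70% of percent inhibition, limit read from the data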;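 note: 0% = tunicamycin plus vehicle and 100% = wells without tunicamycin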
# Fh CTSL1 inh: counter-screen for PFM18AAP inhibitors: inhibitors of F. hepatica cathepsin L1; recombinant F. hepatica cathepsin L1, Z-Leu-Arg-MCA fluorescence; 0.49% of 300,000 active; AID 1906; inhibition, % at 5.96 µM;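 active = inhibition above the mean of all tested compounds plus 3 SD, set per screening campaign, cut at about 17% in these data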;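 note: 0% = plate median of test compound wells and 100% = 1 µM Z-Phe-Ala-diazomethylketone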
# Starred values were filed as active, the others as inactive; . = not tested or not shown. This is one part of a sample in which hits are shown more often than they occur.
SMILES,UCH37 DUB inh,UPR CHOP act,UPR XBP1 act,CHOP inhibitor,Fh CTSL1 inh
O=P(OC1CCCCC1)(OC1CCCCC1)C(O)c1c(Cl)cccc1Cl (stereo not drawn),2.0,-1.9,1.5,84.0*,-0.2
CN(C)c1ccc(C=NNC(=O)CN2CCN(c3ccc(F)cc3)CC2)cc1,3.0,.,.,.,.
Cc1ccc(NS(=O)(=O)c2ccc3c(c2)n(C)c(=O)n3C)cc1C,-0.5,-1.4,-5.1,.,17.7*
Fc1ccc(-c2nnc(NC3=NCCCCC3)o2)cc1,0.4,-8.0,-10.5,75.0*,-1.5
Cc1cc(C(=O)NCC(=O)OC(C(=O)Nc2cc(C(F)(F)F)ccc2Cl)c2ccccc2)ccc1[N+](=O)[O-] (stereo not drawn),1.7,0.6,-1.0,81.7*,-6.4
Cc1c(C(=O)Nc2ccc(F)cc2)oc2ccc(S(=O)(=O)N3CCC4(CC3)OCCO4)cc12,2.6,1.6,2.3,71.4*,0.6
Cc1ccc(/C=N/Nc2ccc(Cl)nn2)cc1,.,4.3,1.6,78.2*,2.5
CC(CC(=O)Nc1ccc(C)c(Cl)c1)=NNC(=O)Cc1ccccc1,3.2,.,.,.,.
CCN(CC)C(=O)CSc1nc2ncccc2[nH]1,2.5,-0.1,-0.8,1.7,18.6*
O=C1C2C3C=CC(C4CC34)C2C(=O)N1N=Cc1ccc(-c2ccc([N+](=O)[O-])cc2)o1 (stereo not drawn),1.7,.,.,.,.
COc1cccc(-c2csc3nnc(SCC(=O)c4ccc(NC(C)=O)cc4)n23)c1,2.5,0.8,-1.3,78.6*,-2.5
Cc1cc(Cl)ccc1NC(=O)CSc1nnc(-c2ccncc2)n1Cc1ccco1,-0.3,-0.6,-1.1,1.3,-4.8
Cc1cc(NN=Cc2ccc(Br)cc2)nc(-n2nc(C)cc2C)n1,1.0,.,.,.,.
COc1cc(CN(CC2CCCO2)C(=O)c2cccs2)cc(OC)c1OC (stereo not drawn),0.5,0.2,-3.9,.,17.7*
Cc1ccccc1-c1cc2c(nn1)-c1ccccc1C2=O,14.2,1.0,1.0,12.7,71.2*
CCOc1cc(C=NNC(=O)c2ccc(CSc3nncn3C)cc2)ccc1OCC(=O)N1CCOCC1,2.7,.,.,.,.
CN(c1ccc(C(=O)Nc2ccc3c(c2)OCO3)cc1)S(C)(=O)=O,1.7,3.5,0.4,-22.3,17.2*
O=C(Nc1ccc(Cl)cc1Cl)NC1CCN(S(=O)(=O)c2ccc(F)cc2)CC1,4.1,-1.2,3.7,81.1*,-0.6
O=C(O)CCC(=NNC(=O)c1ccc(-c2ccccc2)cc1)c1ccccc1,3.8,.,.,.,.
O=C(NN=Cc1ccccn1)c1ccc(NC(=O)c2ccccc2Cl)cc1,0.8,.,.,.,.
S=C(NCc1ccco1)NN=Cc1ccncc1,7.1,.,.,.,.
CC(CC(C)C)=NNc1ccc([N+](=O)[O-])cc1[N+](=O)[O-],4.6,.,.,.,.
COc1ccc(-c2cc(C3CCN(c4cc(Cl)nc(N)n4)CC3)[nH]n2)cc1,0.6,4.6,1.7,73.0*,0.8
COc1cc(C=NNC(=O)c2nnn(-c3nonc3N)c2C(C)C)ccc1OCc1ccccc1,-26.5,.,.,.,.
CCc1nnc(NC(=O)CSc2nc(-c3ccccc3)c(-c3ccccc3)o2)s1,1.6,-0.9,1.4,84.1*,3.7
SMILES,UCH37 DUB inh,UPR CHOP act,UPR XBP1 act,CHOP inhibitor,Fh CTSL1 inh
COc1cccc(S(=O)(=O)NCc2ccc(C(=O)Nc3ccc(Cl)cc3)cc2)c1,4.9,1.4,-2.7,28.2,3.7
CC(C)(C)c1cc(NC(=O)CCSc2nnc3ccccn23)cc(C(C)(C)C)c1,-32.0,2.4,-3.1,88.4*,8.1
C=CCn1c(=NC(=O)c2sc3ccccc3c2Cl)sc2cc(S(N)(=O)=O)ccc21,.,4.9,26.5,82.0*,-1.1
Cc1ccc(NC(=O)c2cc(S(=O)(=O)N3CCCCC3)ccc2N2CCOCC2)cc1S(=O)(=O)N(C)C,2.4,.,.,.,.
O=c1c2ccccc2nc(COc2ccccc2)n1/N=C/c1cn[nH]c1-c1ccccc1,.,2.8,-1.4,85.1*,1.7
c1ccc(Cn2nc(-c3ccccc3)nc2-c2ccccc2)cc1,5.2,2.7,1.0,37.1,-2.9
C=CCn1c(SCC(O)Cn2c3ccccc3c3ccccc32)nnc1-c1ccco1 (stereo not drawn),-1.1,-1.9,2.1,77.2*,-0.8
CCC(C)c1ccc(NC(=S)NCCn2cc(Br)cn2)cc1 (stereo not drawn),1.6,-0.5,-3.4,71.5*,-0.8
O=c1c(=Cc2cc([N+](=O)[O-])cc([N+](=O)[O-])c2O)sc2nc3ccccc3n12,27.0*,.,.,.,.
N/C(=N\OS(=O)(=O)c1ccc(Br)cc1)c1ccncc1,3.6,-0.8,0.5,7.1,29.0*
CCc1cc2c(-c3ccccc3)cc(=O)oc2cc1OC(=O)c1cccs1,2.6,-2.4,1.9,70.4*,-0.8
CC(=NNc1ccc(Cl)cc1)C(=NO)C(=O)Nc1ccccc1,-0.1,.,.,.,.
C/C(C=NN1CCN(Cc2ccc(C)cc2)CC1)=C/c1ccccc1,0.3,.,.,.,.
COc1ccc(OCC(=O)N2CCN(c3nnc(-c4ccc(C)cc4)c4ccccc34)CC2)cc1,3.7,4.7,-4.7,23.2,3.4
CCCCCC(=O)NN=Cc1ccc(N(C)C)cc1,-226.0,.,.,.,.
COc1ccc(CN(C(=O)CN2C(=O)C(C)Oc3ccccc32)C2CCCC2)c(OC)c1 (stereo not drawn),2.3,0.2,1.9,71.4*,-0.7
COc1cccc(-c2sc3ccccc3c2-c2ccc(OCCN3CCCC3)cc2)c1,.,3.5,24.6,.,.
O=c1c2ccccc2c(C=Nc2ccc(O)cc2)c(O)n1Cc1ccccc1,0.0,9.4,4.6,92.8*,-1.6
CC(C)(C)c1cc(C(C)(C)C)cc(S(=O)(=O)CCc2ccccn2)c1,2.8,-1.2,-2.8,70.3*,4.2
Cc1ccc(Cn2c(NCCc3ccccc3)nc3c2c(=O)n(C)c(=O)n3C)cc1,4.8,-0.4,-1.2,79.2*,-0.9
COc1ccc(C=Nn2c(C)nc3sc(C)c(C)c3c2=O)cc1OC,4.1,.,.,.,.
Fc1ccc(-c2ccc(C=Nn3cnnc3)o2)cc1Cl,2.7,.,.,.,.
C/C(C=NNC(=O)c1sc(N)nc1C)=C\c1ccccc1,-21.4,.,.,.,.
CC(=NO)c1ccc2c3ccccc3n(C)c2c1,-50.4,.,.,.,.
CCOC(=O)c1oc2ccc(S(=O)(=O)n3nc(-c4ccccc4)cc3N)cc2c1C,3.8,5.0,1.1,85.2*,5.2
SMILES,UCH37 DUB inh,UPR CHOP act,UPR XBP1 act,CHOP inhibitor,Fh CTSL1 inh
O=C(CNC(=O)c1ccc(Oc2ccccc2)cc1)OC1CCCCC1=O (stereo not drawn),4.0,-0.9,-1.6,-13.2,19.3*
O=[N+]([O-])c1ccc(-c2ccc(C=Nc3c(-c4ccco4)nc4ccccn34)o2)c(Cl)c1,3.9,.,.,.,.
CC1CCc2nn(CC(=O)Nc3ccc(F)cc3F)cc2C1 (stereo not drawn),1.1,0.1,0.3,31.0,-3.5
COC(=O)c1ccc2c(=O)n(Cc3ccco3)c(SCC(=O)Nc3ccccc3Cl)nc2c1,-14.5,8.1,12.2,-6.2,-1.6
COc1ccccc1-c1nnc(SC(C(=O)c2c[nH]c3ccccc23)c2ccccc2)n1C (stereo not drawn),2.9,-0.4,-4.0,28.2,1.3
CCC(=O)N(C)CCc1cc2c(c(OC)c1C=NNS(=O)(=O)c1ccc(C)cc1)OCO2,3.1,.,.,.,.

# Bioassay records from PubChem BioAssay.
